From ChEMBL document CHEMBL4316649, “The Mosaic of Rottlerin: The Sequel” (J Nat Prod, 2019) come the findings set out here.

Values after ≈ are worked out from the molar mass of the structure shown.

One data set relates to Staphylococcus aureus. Nature of the data set: Antibacterial activity against Staphylococcus aureus measured after 24 hrs. In kind it is functional. Summed up:
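Broth microdilution in TSB. Overnight 37 °C culture from a single colony, washed twice by centrifugation/resuspension in TSB, set to OD600 0.1 (10⁸ CFU/mL), then diluted to 10⁵ CFU/mL. Bacteria added 3:1 to serially diluted compound (DMSO stock diluted in water). Incubated 37 °C, 24 h; OD600 read. MIC = lowest concentration giving OD like the no-bacteria control. Triplicate, three independent experiments.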

Data set [1] can be described thus: Stability of the compound in toluene under room temperature by 1H NMR-spectroscopic analysis. The class given is physicochemical.
Data set [2] can be described thus: Drug metabolism in DMSO-d6 assessed as 6-(3-Acetyl-2,4,6-trihydroxy-5-methylbenzyl)-5-hydroxy-2,2-dimethyl-8-phenyl-8,9-dihydro-2H,10H-pyrano[2,3-f]-chromen-10-one formation measured after 2 hrs at 100 degC by 1H NMR analysis.
Data set [3] in a line: Stability of the compound in CHCl3 under intense heating condition by 1H NMR-spectroscopic analysis. In kind it is physicochemical.
A short description of data set [4]: Drug metabolism in DMSO-d6 assessed as 6-(3-Acetyl-2,4,6-trihydroxy-5-methylbenzyl)-5-hydroxy-2,2-dimethyl-8-phenyl-8,9-dihydro-2H,10H-pyrano[2,3-f]-chromen-10-one formation measured after 2 months at room temperature by HSQC analysis.
Data set [5] can be described thus: Stability of the compound in acetone under intense heating condition by 1H NMR-spectroscopic analysis. The class given is physicochemical.
Data set [6] can be described thus: Stability of the compound in acetone under room temperature by 1H NMR-spectroscopic analysis. The class given is physicochemical.
The nature of data set [7]: Stability of the compound in MeCN under intense heating condition by 1H NMR-spectroscopic analysis. The class given is physicochemical.
Data set [8] is described as follows: Drug metabolism in DMSO-d6 assessed as isorottlerin formation measured after 2 months at room temperature by HSQC analysis.
The nature of data set [9]: Drug metabolism in DMSO-d6 assessed as 6-(3-Acetyl-2,4,6-trihydroxy-5-methylbenzyl)-5-hydroxy-2,2-dimethyl-8-phenyl-8,9-dihydro-2H,10H-pyrano[2,3-f]-chromen-10-one formation measured after 2 months at room temperature by RP-HPLC analysis.
Data set [10] is described as follows: Drug metabolism in DMSO-d6 assessed as isorottlerin formation measured after 2 hrs at 100 degC by 1H NMR analysis.
Data set [11] in a line: Stability of the compound in toluene under intense heating condition by 1H NMR-spectroscopic analysis. In kind it is physicochemical.
Data set [12] in a line: Stability of the compound in MeCN under room temperature by 1H NMR-spectroscopic analysis. The class given is physicochemical.
Data set [13] in a line: Drug metabolism in DMSO-d6 assessed as isorottlerin formation measured after 2 months at room temperature by RP-HPLC analysis.
The nature of data set [14]: Stability of the compound in DMSO-d6 measured after 2 months at room temperature by 1H NMR-spectroscopic analysis. The conditions noted are these: 1461 h. The class given is physicochemical.
Data set [15] in a line: Stability of the compound in CHCl3 under room temperature by 1H NMR-spectroscopic analysis. In kind it is physicochemical.

In general, MIC refers to the lowest concentration found to suppress growth. A low value points to a more susceptible organism. On to `CC(=O)c1c(O)cc(O)c(Cc2c(O)c3c(c(C(=O)/C=C/c4ccccc4)c2O)OC(C)(C)C=C3)c1O`, for which the MIC in the data set with Staphylococcus aureus was found to be 7.8 µM (≈ 3.92 µg/mL).
In the case of `CC(=O)c1c(O)c(C)c(O)c(Cc2c(O)c3c(c4c2OC(c2ccccc2)CC4=O)OC(C)(C)C=C3)c1O` (stereo unspecified), the MIC in the data set on Staphylococcus aureus was over 125 µM.
In turn, GENTAMICIN displayed an MIC in the data set on Staphylococcus aureus of 2 µM. That is a single-digit micromolar value.
On to `CC(=O)c1c(O)c(C)c(O)c(Cc2c3c(c(O)c4c2OC(c2ccccc2)CC4=O)C=CC(C)(C)O3)c1O` (stereo unspecified), for which the MIC in the data set on Staphylococcus aureus was over 125 µM.
`CCC(=O)C1=C(O)C(C)(C)C(O)=C(Cc2c(O)c3c(c(C(=O)CC)c2O)OC(C)(C)C=C3)C1=O` [DRUMMONDIN A] registered an MIC against Staphylococcus aureus of 1.56 µM (≈ 0.734 µg/mL).
In the case of `CC1(C)C=Cc2c(O)c(Cc3c(O)cc(O)cc3O)c(O)c(C(=O)/C=C/c3ccccc3)c2O1`, the MIC with Staphylococcus aureus is 15.6 µM (≈ 7.18 µg/mL).
Regarding `Cc1cc(O)cc(O)c1Cc1c(O)c2c(c(C(=O)/C=C/c3ccccc3)c1O)OC(C)(C)C=C2`, the MIC against Staphylococcus aureus turned out to be 7.8 µM (≈ 3.58 µg/mL).
On the same count and under the same terms, next, `CCC(=O)C1=C(O)C(C)(C)C(O)=C(Cc2c(O)c3c(c(C(C)=O)c2O)OC(C)(C)C=C3)C1=O` [DRUMMONDIN B]: 3.12 µM (≈ 1.42 µg/mL).
For the compound `CC(=O)c1c(O)c(C)c(O)c(Cc2c(O)c3c(c(C(=O)/C=C/c4ccccc4)c2O)OC(C)(C)C=C3)c1O` [ROTTLERIN], the Stability entry in data set [1], in [3], in data set [5], in data set [6], in data set [7] and in [11] was “Stable” in each case. For the same compound, the Stability entry in data set [12] is “Stable”; in [14] it was “Unstable”; in [15], “Stable”. For the same compound, the Drug metabolism result in [2] is “Metabolite detected”; in data set [4] it was “Metabolite detected”; in [8], “Metabolite detected”; in [9] it was 2%; in [10], “Metabolite detected”; in [13], 20%. For the same compound, the MIC in the data set with Staphylococcus aureus is 2 µM (≈ 1.03 µg/mL).
On to `CC(=O)C1=C(O)C(C)(CC=C(C)C)C(O)=C(Cc2c(O)c(CC=C(C)C)c(O)c(C(C)=O)c2O)C1=O` (stereo unspecified) [DRUMMONDIN F], for which the MIC in the data set on Staphylococcus aureus was found to be 0.78 µM (≈ 0.389 µg/mL).
With `CC(=O)C1=C(O)C(C)(C)C(O)=C(Cc2c(O)c3c(c(C(C)=O)c2O)OC(C)(C)C=C3)C1=O` [DRUMMONDIN C], the MIC with Staphylococcus aureus is 3.12 µM (≈ 1.38 µg/mL).
